Measured values pooled from the literature.
Protocols differ between the studies behind these lines.
BTK: Tyrosine-protein kinase BTK (BTK, Homo sapiens, UniProt Q06187)
BTK R28H: Tyrosine-protein kinase BTK (BTK, Homo sapiens, UniProt Q06187, R28H)

| Structure (SMILES) | target | observed | action | technique | concentration | measurement | value |
| --- | --- | --- | --- | --- | --- | --- | --- |
| COc1cc(Nc2cnc(C#N)c(O[C@H](C)CN(C)C)n2)ncc1-c1cnn(C)c1 | BTK | enzyme activity | inhibitor | radiometric | 1 µM | remaining activity | 88% |
| O=C(Nc1cnn(-c2csc(C(=O)NC3COC3)c2)c1)Nc1c(F)cccc1Cl | BTK | enzyme activity | inhibitor | – | 5 µM | remaining activity | 89.3% |
| COc1ccc2c(c1)O[C@@H](c1ccc(OC)c(OC)c1)C[C@H]2NC(=O)C1(c2ccc3c(c2)OC(F)(F)O3)CC1 | BTK | cell-free assay | – | competition with immobilised ligand | 1 µM | remaining binding | 81% |
| COc1ccc(F)cc1C(=O)NCc1ccc(-c2nn([C@@H](C)C(F)(F)F)c(N)c2C(N)=O)cc1 | BTK | binding | – | SPR | – | kon | 82000 M⁻¹ s⁻¹ |
| CN(C)C1CCN(CC#Cc2nn(C3CCCC3)c3nc(NCc4ccccc4)ncc23)C1 (stereo not drawn) | BTK | enzyme activity | inhibitor | FRET | 1 µM | inhibition | 5% |
| Cc1cc(NC(=O)c2cccc(S(F)(F)(F)(F)F)c2)cc(-n2ccn3nc(-c4cccnc4)cc23)c1 | BTK | cell-free assay | – | competition with immobilised ligand | 1 µM | remaining binding | 83.8% |
| Cc1ccc(NC(=O)c2ccc(C)c(C(F)(F)F)c2)cc1C#Cc1nn(C2CCC(O)CC2)c2ncnc(N)c12 (stereo not drawn) | BTK R28H | cell-free assay | – | – | 10 µM | remaining signal | 71% |
| Cc1cnc(NC2CCOCC2)nc1-n1cnc(C(=O)NC(CN)c2cc(F)cc(Cl)c2)c1 (stereo not drawn) | BTK | enzyme activity | inhibitor | radiometric | 1 µM | remaining activity | 102% |
| CCC(=N\O)/C(C)=C/c1ccc(F)cc1 | BTK | cell-free assay | – | competition with immobilised ligand | 1 µM | remaining binding | 78% |
| Oc1cccc(-c2nc(N3CCOCC3)c3oc4ncccc4c3n2)c1 | BTK | cell-free assay | – | – | 0.5 µM | remaining signal | 95.2% |
| CCC(=O)N[C@H]1CC[C@@H](C(=O)N(C)c2ccc(-c3nc4ccccc4o3)cc2)C1 | BTK | cell-free assay | – | competition with immobilised ligand | 1 µM | remaining binding | 77% |
| Nc1nc(Nc2ccccc2)sc1C(=O)c1c(F)cccc1F | BTK | enzyme activity | inhibitor | – | 10 µM | remaining activity | 68% |
| CC(C)(C=C(C#N)C(=O)N1CCC[C@H]1Cn1nc(-c2ccc(Oc3ccccc3)cc2F)c2c(N)ncnc21)N1CCOCC1 | BTK | enzyme activity | inhibitor | – | – | kinact | 0.0048 s⁻¹ |
| COc1ccc(COc2ccc(Cc3cnc(N)nc3N)cc2OC)cc1 | BTK | cell-free assay | – | – | 0.5 µM | remaining signal | 104% |
| Cc1cc(NC(=O)c2cccc3cc(-c4cccc5[nH]nc(N)c45)ccc23)ccc1F | BTK R28H | enzyme activity | inhibitor | – | 0.1 µM | activity vs control | 84% |
| COc1cc(/C=C/C(=O)CC(=O)/C=C/c2ccc(O)c(OC)c2)ccc1O | BTK | enzyme activity | inhibitor | – | 1 µM | activity vs control | 90% |
| COc1cc2c(N3CCN(C(=O)Nc4ccc(OC(C)C)cc4)CC3)ncnc2cc1OCCCN1CCCCC1 | BTK | cell-free assay | – | – | 0.5 µM | remaining signal | 102% |
| Cc1noc([C@H]2C[C@@H](c3ccc(C(F)(F)F)cc3)CN(C(=O)N3CCS(=O)(=O)C3)C2)n1 | BTK | cell-free assay | – | competition with immobilised ligand | 1 µM | remaining binding | 96% |
| c1nc2c(Nc3ccc4c(c3)OCCO4)nc(Nc3ccc4c(c3)OCCO4)nc2[nH]1 | BTK | enzyme activity | inhibitor | – | 10 µM | activity vs control | 0.65% |
| FC(F)c1nc2ccccc2n1-c1nc(N2CCOCC2)nc(N2CCOCC2)n1 | BTK | enzyme activity | inhibitor | – | 10 µM | remaining activity | 98% |
| Cc1ccc(C(=O)NCc2ccsc2)cc1C#Cc1cn(C(C)C)c2ncnc(N)c12 | BTK | enzyme activity | inhibitor | – | 1 µM | activity vs control | 73% |
| O=C(NCCCC1CCCCC1)c1ccc(CNC(=O)c2cnn(-c3ccccc3)c2C(F)(F)F)cc1 | BTK | cell-free assay | – | competition with immobilised ligand | 0.1 µM | remaining binding | 100% |
| C=CC(=O)N1CCC[C@@H]1Cn1nc(-c2ccc(Oc3ccccc3)cc2F)c2c(N)ncnc21 | BTK | enzyme activity | inhibitor | – | – | kinact | 0.0034 s⁻¹ |
| N#CC1(c2ccccn2)CCN(Cc2cc(C(=O)N3CCCC3)c(=O)n3ccccc23)CC1 | BTK | cell-free assay | – | competition with immobilised ligand | 1 µM | remaining binding | 100% |
| Nc1nc(NC2CCCCC2)sc1C(=O)c1ccccc1 | BTK | enzyme activity | inhibitor | – | 10 µM | remaining activity | 75% |
| CC(=O)N1CCC(c2ccc(C(=O)NC(=N)N)cc2C(F)(F)F)CC1 | BTK | cell-free assay | – | competition with immobilised ligand | 1 µM | remaining binding | 100% |
| CC(C)(C)c1nc2c(s1)c1nc(N)ncc1c1ccc(NS(=O)(=O)c3c(F)cccc3F)c(F)c12 | BTK | enzyme activity | inhibitor | radiometric | 1 µM | remaining activity | 75% |
